Data set [1] in a line: Half life of compound when water is added (0.15u) in pH 7.4 phosphate buffer (0.05 M) at 37 degree C. Type of data set: ADME. The method, boiled down: (§1)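 Chemical stability: compound added from freshly prepared 8 mM DMSO stock into 0.05 M phosphate buffer (μ = 0.15), pH 7.4, at 37 °C. Samples drawn at intervals and injected directly onto reversed-phase HPLC with UV detection. Buffer pH checked before and after. Disappearance followed first-order kinetics, giving apparent rate constants. Half-life in minutes.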

Data set [2] can be described thus: Half life of compound (0.15u) in pH 7.4 phosphate buffer (0.05 M) at 37 degree C. It is filed as ADME. The method, boiled down:
as §1

Data set [3] in a line: Stability in aqueous buffer at pH 7.4. Type of data set: physicochemical. The method, boiled down:
as §1

Data set [4] in a line: Second order oxidation rate constant determined by using Ferricyanide. Type of data set: ADME. The method, boiled down: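 Oxidation by ferricyanide under pseudo-first-order conditions, with Fe(CN)6^3- in large excess over the dihydro carrier and pH held constant. Pseudo-first-order rates were measured at several ferricyanide concentrations, and the second-order oxidation rate constant (Ko) was derived from them.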

In data set [5] the test system is Homo sapiens. Put plainly: Concentration of compound in human blood tissues after intravenous administration of 2 g dose. It is filed as ADME, organism-based.
Data set [6] can be described thus: Partition coefficient (logP). The following applies: octanol/water. Type of data set: physicochemical.
Data set [7] in a line: Dissociation constant of the compound. Type of data set: physicochemical.
For data set [8], the system named is Homo sapiens. Put plainly: Concentration of compound in human brain tissues after intravenous administration of 2 g dose. It is filed as ADME, organism-based. The following applies: in vivo.

The text below walks through data of ChEMBL document CHEMBL1124695, “Brain-specific chemical delivery systems for beta-lactam antibiotics. Synthesis and properties of some dihydropyridine and dihydroiosquinoline derivatives of benzylpenicillin” (J Med Chem, 1989).

By half-life is commonly meant the time needed for the level to fall by half in the phase considered. A word on the logP: it is a log measure of how a compound divides between an organic and an aqueous phase. Read a high logP as a more lipophilic compound. A word on the pKa: it is the negative logarithm of the acid dissociation constant. Read a high pKa as a group that holds its proton tightly.

Regarding `C[n+]1cccc(C(=O)NCC(OC(=O)C2N3C(=O)[C@@H](NC(=O)Cc4ccccc4)[C@H]3SC2(C)C)c2ccccc2)c1.[I-]` (stereo partly specified), the half-life in data set [1] was found to be 4.47 h.
Compound `CN1C=C(C(=O)NCCOC(=O)C2N3C(=O)[C@@H](NC(=O)Cc4ccccc4)[C@H]3SC2(C)C)c2ccccc2C1` (stereo partly specified) yielded a half-life in data set [2] of 16.5 h.
Consider `C[n+]1cc(C(=O)NCCOC(=O)C2N3C(=O)[C@@H](NC(=O)Cc4ccccc4)[C@H]3SC2(C)C)c2ccccc2c1.[I-]` (stereo partly specified), for which, in data set [1], the half-life worked out at 6.29 h.
For the compound `CC1(C)S[C@@H]2[C@H](NC(=O)Cc3ccccc3)C(=O)N2C1C(=O)OCCO` (stereo partly specified), the half-life in data set [2] was 7.27 h. Besides, in data set [3], the k was 0.0016 min⁻¹.
`CC(CNC(=O)c1ccc[n+](C)c1)OC(=O)C1N2C(=O)[C@@H](NC(=O)Cc3ccccc3)[C@H]2SC1(C)C.[I-]` (stereo partly specified) yielded a half-life in data set [1] of 6.06 h.
On the same count and under the same terms, the value for `C[n+]1cccc(C(=O)OCCOC(=O)C2N3C(=O)[C@@H](NC(=O)Cc4ccccc4)[C@H]3SC2(C)C)c1.[I-]` (stereo partly specified) was 0.615 h; that for `C[n+]1cccc(C(=O)NCCOC(=O)C2N3C(=O)[C@@H](NC(=O)Cc4ccccc4)[C@H]3SC2(C)C)c1.[I-]` (stereo partly specified) was 3.26 h.
Regarding `CN1C=CCC(C(=O)OCOC(=O)C2N3C(=O)[C@@H](NC(=O)Cc4ccccc4)[C@H]3SC2(C)C)=C1` (stereo partly specified), the Ko in data set [4] amounted to 0.53 M⁻¹ s⁻¹. The figures for the half-life in data set [2] and in data set [1] were 1.55 h and 2.26 h, respectively.
The compound `C[n+]1cccc(C(=O)OCOC(=O)C2N3C(=O)[C@@H](NC(=O)Cc4ccccc4)[C@H]3SC2(C)C)c1.[I-]` (stereo partly specified) came in with a half-life in data set [1] of 0.045 h.
In turn, `CN1C=CCC(C(=O)NCC(OC(=O)C2N3C(=O)[C@@H](NC(=O)Cc4ccccc4)[C@H]3SC2(C)C)c2ccccc2)=C1` (stereo partly specified) yielded a Ko in data set [4] of 15.85 M⁻¹ s⁻¹. For the same compound, the half-life in data set [2] was 0.587 h.
Turning to `CN1C=CCC(C(=O)NCCOC(=O)C2N3C(=O)[C@@H](NC(=O)Cc4ccccc4)[C@H]3SC2(C)C)=C1` (stereo partly specified), the Ko in data set [4] was 26.08 M⁻¹ s⁻¹. For the same compound, the half-life stood at 0.213 h in data set [2] and 2.47 h in data set [1].
Consider `CN1C=CCC(C(=O)OCCOC(=O)C2N3C(=O)[C@@H](NC(=O)Cc4ccccc4)[C@H]3SC2(C)C)=C1` (stereo partly specified), for which the Ko in data set [4] was found to be 1.552 M⁻¹ s⁻¹. Further, the half-life in data set [2] came out at 1.93 h; in data set [1], 7.38 h.
`CC(CNC(=O)C1=CN(C)C=CC1)OC(=O)C1N2C(=O)[C@@H](NC(=O)Cc3ccccc3)[C@H]2SC1(C)C` (stereo partly specified) displayed a Ko in data set [4] of 11.94 M⁻¹ s⁻¹. This compound gave a half-life in data set [2] of 0.43 h.
Take `CC1(C)S[C@@H]2[C@H](NC(=O)Cc3ccccc3)C(=O)N2[C@H]1C(=O)O` [PENICILLIN G]: the results for the Concentration with Homo sapiens [5] and in the data set with Homo sapiens [8] were 7500 ng/mL and 320 ng/mL, respectively. This compound also gave a logP in data set [6] of 1.76. The pKa in data set [7] was found to be 2.6.
